Legend:
[1] = tested on: Mus musculus; experiment: Weight change in g when a dose of 100 mg/kg (iv) to P388 leukemia model; format: functional
How it was run: (§1)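 Mice (10 per group) were inoculated ip at D0 with 10^6 P388 leukemia cells and given a single iv dose at D1. Read-outs were weight change (g), median survival day, T/C % versus controls and survivors at D30.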

[2] = tested on: Mus musculus; experiment: Survivors at day 30 when a dose of 100 mg/kg administered intravenously to P388 (iv) to L1210 leukemia mice model; format: functional
[3] = tested on: Mus musculus; experiment: Weight change in g when a dose of 10 mg/kg administered intraperitoneally to B16 melanoma infected mice; format: functional; conditions: route intraperitoneal
How it was run: (§2)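 Hybrid BDF1 mice were inoculated ip at D0 with 0.5 mL of B16 melanoma homogenate (1 g tumor in 10 mL physiological serum). Drug was given ip daily on days 1-9, with cis-platinum 0.5 mg/kg as positive control on the same schedule.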

[4] = tested on: Mus musculus; experiment: Weight change in g when a dose of 20 mg/kg (iv) to L1210 leukemia mice model; format: functional
How it was run: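 Mice received 10^5 L1210 leukemia cells ip at D0, then a single iv drug dose at D1. Read-outs were weight change (g), median survival day, T/C % and survivors at D30.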

[5] = tested on: Mus musculus; experiment: Survivors at day 60 when a dose of 2.5 mg/kg to B16 melanoma infected when tested in 10 mice; format: functional
[6] = tested on: Mus musculus; experiment: Antitumor activity against P388 leukemia in mice at a dose of 30 mg/kg administered intraperitoneally for 5 days; format: functional, organism-based; parameters: dose 30 mg/kg
How it was run: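 CDF1 hybrid male or female mice, 10 per group, were inoculated ip on day 0 with 10^6 viable P388 leukemia cells. Drug in distilled water was given ip (0.1 mL/10 g body weight) daily on days 1-5, with vehicle, 5-fluorouracil and BD 84 controls given the same way. T/C = median survival of treated/controls × 100; T/C > 128% counted as significant.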

[7] = tested on: Mus musculus; experiment: Weight change in g when a dose of 10 mg/kg administered intraperitoneally in B-16 melanoma infected mice; format: functional; conditions: route intraperitoneal; how it was run: as §2
[8] = tested on: Mus musculus; experiment: Survivors at day 60 when a dose of 10 mg/kg to B16 melanoma infected mice; 4/10; format: functional
[9] = tested on: Mus musculus; experiment: Antitumor activity against B16 melanoma cells at a dose of 20 mg/kg administered intraperitoneally to mice; format: functional; conditions: route intraperitoneal
How it was run: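 Hybrid BD F1 mice were inoculated ip at D0 with 0.5 mL of B16 melanoma homogenate (1 g tumor in 10 mL physiological serum). Drugs were given ip daily D1-9. Cisplatin 0.5 mg/kg was the positive control under the same schedule.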

[10] = tested on: Mus musculus; experiment: Survivors at day 30 when a dose of 80 mg/kg to P388 leukemia model; 0/10; format: functional
[11] = tested on: Mus musculus; experiment: Median survival day in P388 leukemia model when a dose of 50 mg/kg administered intravenously to mice; format: functional; conditions: route intravenous
How it was run: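 P388 leukaemia in CDF1 hybrid mice, 10 per group. At D0, 10^6 viable cells were inoculated ip, followed by a single iv dose on D1. Weight change, median survival day, T/C (treated/control median survival × 100) and survivors at D30 were recorded.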

[12] = tested on: Mus musculus; experiment: Median survival day of B16 melanoma infected micee when a dose of 5 mg/kg administered intraperitoneally; format: functional; conditions: route intraperitoneal
How it was run: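 B16 melanoma in hybrid BD F1 mice. At D0 each mouse was inoculated ip with 0.5 mL of homogenate made from 1 g of tumour in 10 mL of physiological serum. Compounds were given ip daily at the stated doses for 9 days (D1-9), with cis-platinum 0.5 mg/kg under the same schedule as positive control.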

[13] = tested on: Mus musculus; experiment: Survivors at day 30 when a dose of 40 mg/kg to P388 leukemia model; 1/10; format: functional
[14] = tested on: Mus musculus; experiment: In vivo toxicity test on P388 cells at a dose of 100 mg/kg administered intravenously to P388 leukemia mice model; format: functional; conditions: route intravenous; how it was run: as §1
[15] = tested on: Mus musculus; experiment: Survivors at day D30 when a dose of 20 mg/kg administered intravenously to L1210 leukemia mice model; 0/10; format: functional; conditions: route intravenous
[16] = tested on: Mus musculus; experiment: Antitumor activity against C38 adenocarcinoma cells at a dose of 75 mg/kg administered intravenously to mice; tumor volume at D32 (T/C); format: functional, MC-38; conditions: route intravenous
How it was run: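 Hybrid BD F1 mice, 10 per group, were implanted sc with a standard 3-mm3 C38 colon adenocarcinoma fragment. Drugs were given iv at the stated doses on D1 or on D2 + D9. Read-out was tumor size in treated versus control mice (T/C) at the day stated.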

Cc1cnc(NCCCN(C)C)c2c3cc(O)ccc3n(C)c12
Weight change [1]: -0.25 g
Survivors [2]: 4
Weight change [3]: -1.9 g
Weight change [4]: -1.1 g
Survivors [5]: 0

CCN(CC)CCCNc1[nH]cc(C)c2nc3ccc(O)cc3c1-2
T/C [6]: Toxic
Weight change [7]: 1.6 g
Survivors [8]: 4
T/C [9]: 211%
Survivors [10]: 0

CCN(CC)CCCNc1ncc(C)c2c1c1cc(O)ccc1n2C
Median survival day [11]: 19
Median survival day [12]: 41.25
Survivors [13]: 1
T/C [14]: 223%
Survivors [15]: 0
Tumor volume [16]: 13%

Source: ChEMBL document CHEMBL1124035, “1-Amino-substituted 4-methyl-5H-pyrido[4,3-b]indoles (gamma-carbolines) as tricyclic analogues of ellipticines: a new class of antineoplastic agents” (1988)
